From PubChem BioAssay
XBP1 UPR activ: activators of adaptive XBP1 UPR arm, primary screen, cell-based, CHO-XBP1 luciferase reporter, luminescence, uHTS; IRE1-XBP1 UPR activation; percent of tunicamycin response, DMSO as zero; activation, % at 20 µM; 0.33% of 330,000 active; AID 463104, 2010;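 active = versus positive control, 20 µM dose yields 30% or more activation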
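assay system = CHO-XBP1 luciferase reporter cells | amount = 1000 cells/well | buffer or medium = F12 plus 10% FBS | compound dosing = single point, 20 µM final compound, 1% DMSO | incubation = 16-18 h cell attachment at 37 °C, then 6 h compound exposure | detection = Steady-Glo luminescence read | controls = tunicamycin 10 µg/mL and vehicle-only wells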
CHOP inh: inhibitors of CHOP promoter induction, primary screen, cell-based, unfolded protein response, luciferase reporter; AID 2732, 2010; 3.8% of 220,000 active; inhibition, % at 10 µM; CHO-K1 CHOP-promoter luciferase, tunicamycin-induced, 15-18 h;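 active = compounds that reduced the stress-induced luciferase reporter signal by more than about 70% of percent inhibition, limit read from the data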
CHOP UPR activ: activators of apoptotic CHOP UPR arm, primary screen, cell-based, CHO-CHOP luciferase reporter, luminescence, uHTS. UPR activation; percent of tunicamycin response over DMSO baseline. activation, % at 10 µM. 0.34% of 330,000 active. AID 449763, 2010;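 active = at 10 µM dose, activation of 40% or more, normalized to positive control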
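Evaluation: % reporter activation, DMSO baseline versus tunicamycin full activation; System: CHO-CHOP luciferase reporter cell line; Input: 500 cells/well; Incubation: 6 h compound treatment, 37 °C; Measured by: Steady-Glo luciferase luminescence; Dosing: one dose, 10 µM in 0.5% DMSO; Buffer or medium: F12 medium, 10% FBS; Benchmarks: positive tunicamycin 10 µg/mL, negative DMSO alone.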
B2AR ag: beta2AR agonists driving receptor internalization, primary screen, cell-based, FAP fluorogen, flow cytometry | 0.43% of 340,000 active | response, % (concentration not given with the values) | Beta-2 adrenergic receptor (Homo sapiens), P07550 | Am2.2-beta2AR cells | AID 504454, 2011;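 active = response above a set limit, near 3 SD of response in nonfluorescent compounds, cut at about 42% in these data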
Target sequence (P07550 whole entry, looked up): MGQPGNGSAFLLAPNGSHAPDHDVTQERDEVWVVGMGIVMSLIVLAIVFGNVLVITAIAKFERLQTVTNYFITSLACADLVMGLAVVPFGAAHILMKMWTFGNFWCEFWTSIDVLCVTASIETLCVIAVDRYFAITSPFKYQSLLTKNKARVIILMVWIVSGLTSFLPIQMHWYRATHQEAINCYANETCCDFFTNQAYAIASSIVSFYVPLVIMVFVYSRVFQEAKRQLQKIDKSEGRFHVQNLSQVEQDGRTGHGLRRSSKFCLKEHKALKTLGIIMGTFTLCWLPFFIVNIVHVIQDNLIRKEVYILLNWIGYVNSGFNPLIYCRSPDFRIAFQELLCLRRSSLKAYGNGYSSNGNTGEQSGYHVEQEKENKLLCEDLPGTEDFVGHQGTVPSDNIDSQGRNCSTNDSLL
VLA-4 inh: inhibition in human VLA-4 binding assay, primary screen, VLA-4 allosteric modulator project, MLPCN library, flow cytometry, VLA-4 expressing cells; Integrin alpha-4 (Homo sapiens), P13612; ligand binding flow cytometry; inhibition, % (about 7 µM as worked out from the volumes in the protocol); 0.2% of 330,000 active; in the data active = inhibition above about 50%
CHOP confirm: retest of CHOP induction inhibitors, confirmation, cell-based; 45% of 2,100 active; shares compounds with CHOP inh; CHO-CHOP promoter luciferase reporter, tunicamycin-induced, luminescence; inhibition, % at 10 µM; AID 504437, 2011;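 active = mean of three repeat readings of reporter signal inhibition above a set limit, cut at about 70% in these data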
Of the large screens only hits and unclear results are named; the others gave an inactive call (follow-up assays come after a bar, where shown). The sample as a whole holds a higher share of hits than the screen did.

Cc1cccc(N2CCN(C3=NC(=O)/C(=C\c4cn[nH]c4-c4ccccc4)S3)CC2)c1	CHOP inh 102 | CHOP confirm inactive
CCCc1ccc(Oc2c(-c3ccc(O)c(C)c3O)n[nH]c2C)cc1	CHOP inh 106 | CHOP confirm inactive
O=C(NNc1ccccc1Br)C(O)(c1cccc(C(F)(F)F)c1)c1cccc(C(F)(F)F)c1	CHOP inh 103 (no result: VLA-4 inh) | CHOP confirm 118
COc1cc(/C=N/N2CCN(C3c4ccccc4-c4ccccc43)CC2)ccc1O	CHOP inh 106.3 | CHOP confirm inactive
Cc1c(C(=O)Nc2ccc3oc(-c4cccnc4)nc3c2)oc2ccccc12	CHOP inh 100 | CHOP confirm inactive
O=C(O)Cn1c(=O)c(F)cn(C2CCCO2)c1=O (stereo not drawn)	none (no result: CHOP inh)
CC(C)c1ccc(NC(=O)Cn2c(=O)oc3ccccc32)cc1	none (no result: CHOP inh)
COc1ccccc1N(CC(O)Cn1ccnc1C)S(=O)(=O)c1ccc(C)cc1 (stereo not drawn)	none
Cc1[nH]n(-c2ccccc2)c(=O)c1/C=C1/C=c2ccccc2=N1	CHOP inh 103 (no result: XBP1 UPR activ, CHOP UPR activ, VLA-4 inh) | CHOP confirm 78
CSCC[C@H](NC(=O)[C@H]1CC[C@H](CNC(=O)[C@@H](N)Cc2ccccc2)CC1)C(=O)O	none (no result: CHOP inh)
O=C(CNC(=O)c1ccco1)NCC(=O)OCc1cccc(Cl)c1	none
CCCCn1c(=O)c(CCC(=O)OCC(=O)NC(=O)NCCC(C)C)nc2ccccc21	none
CC1CCN(C(=O)COC(=O)/C=C/c2ccco2)CC1	none (no result: CHOP inh)
O=C(NNC(=O)c1cccc2ccccc12)c1ccc(-c2ccccc2)cc1	CHOP inh 98 | CHOP confirm 82
COc1ccc(N/N=C(\C=N\O)C(=O)c2ccc(OC)cc2)cc1	none (no result: CHOP inh) | CHOP confirm 73
CCOC(=O)c1cc(-c2ccccc2)nc2c1c(C)nn2-c1ccccn1	CHOP inh 103 | CHOP confirm 108
CN(C)/C(=N\S(=O)(=O)c1ccc(Cl)cc1)c1ccc(F)cc1	none (no result: CHOP inh)
COc1ccc(-c2cn(-c3ccc(C)cc3)c(=O)n2CC(=O)Nc2ccc(OC)cc2OC)cc1	none
BrC(=C\c1ccccc1)/C=N/N1CCN(Cc2ccccc2)CC1	CHOP inh 98 | CHOP confirm inactive
Cc1cc(C)c(C)c(S(=O)(=O)ON2C(=O)c3ccccc3C2=O)c1C	CHOP inh 101 | CHOP confirm 108
COc1ccc(/C=N\NC(=O)COc2ccc(C(C)(C)C)cc2)cc1Cn1nc(C)cc1C	CHOP inh 110 | CHOP confirm 104
COc1ccc(C2=CC(=O)C=CC2=O)cc1	CHOP inh 103 (no result: XBP1 UPR activ, CHOP UPR activ, B2AR ag, VLA-4 inh) | CHOP confirm inactive
O=C1c2ccccc2-c2onc3ccc(Oc4ccccc4)c1c23	CHOP inh 106 | CHOP confirm 84
C[C@H](CO)N1C[C@H](C)[C@@H](CN(C)C)Oc2c(NS(=O)(=O)c3cn(C)cn3)cccc2C1=O	none (no result: CHOP inh)
Cc1ccc(O)c(C(=O)CC(=O)c2ccc(C(C)(C)C)cc2)c1	none (no result: CHOP inh)
CC(C)(C)c1nn(-c2ccccc2)c2nc(Cl)c(C=O)cc12	none
Cc1cc(Cl)ccc1OCC(=O)NNC(=O)CCOc1ccccc1	none (no result: CHOP inh)
Cc1cc2c(cc1C)CSC(c1ccccc1O)SC2	CHOP inh 108 | CHOP confirm 111
COc1cc(Nc2ncnc(N)n2)cc(OC)c1OC	none
COc1cc2[nH]c(=O)n(CCC(=O)N3CCN(c4cc(Cl)ccc4C)CC3)c(=O)c2cc1OC	CHOP inh 104 | CHOP confirm inactive
O=C(Nc1ccccc1C(F)(F)F)c1cc(-c2cccc(O)c2)on1	CHOP inh 97 | CHOP confirm inactive
Cc1nn(C)cc1S(=O)(=O)N1CCN(Cc2cccc(Cl)c2)CC1	none
Cc1ccc(NC(=O)c2cc(N3C(=O)CCC3=O)ccc2N2CCOCC2)cc1	none
COc1cccc(-n2nnnc2S(C)(=O)=O)c1	CHOP inh 113 | CHOP confirm 115
COCCNC(=O)/C(C#N)=C/c1ccc(O)c([N+](=O)[O-])c1	none
